Here are results for 24 molecules from ChEMBL document CHEMBL1144531, “Novel selective inhibitors of neutral endopeptidase for the treatment of female sexual arousal disorder” (Bioorg Med Chem, 2007).

The nature of data set [1]: Inhibition of dog kidney cortex NEP at pH 7. Set-up: species or system Canis lupus familiaris.
The species entered for another data set is Sus scrofa. The data set is described as follows: Inhibition of pig ACE. Summed up: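 Porcine ACE; same format as the NEP assay. Substrate o-aminobenzoyl-Gly-Gly-p-nitro-Phe-Pro-OH, 10 µM final, in 50 mM Tris-Cl pH 7.4 (37 °C) with 300 mM NaCl. Stopped with 2 mM EDTA; fluorescence read-out. IC50 from dilution series.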
The target of data set [2] is T1, Endothelin-converting enzyme 1 (Homo sapiens) (UniProt P42892).
T1 sequence (whole entry): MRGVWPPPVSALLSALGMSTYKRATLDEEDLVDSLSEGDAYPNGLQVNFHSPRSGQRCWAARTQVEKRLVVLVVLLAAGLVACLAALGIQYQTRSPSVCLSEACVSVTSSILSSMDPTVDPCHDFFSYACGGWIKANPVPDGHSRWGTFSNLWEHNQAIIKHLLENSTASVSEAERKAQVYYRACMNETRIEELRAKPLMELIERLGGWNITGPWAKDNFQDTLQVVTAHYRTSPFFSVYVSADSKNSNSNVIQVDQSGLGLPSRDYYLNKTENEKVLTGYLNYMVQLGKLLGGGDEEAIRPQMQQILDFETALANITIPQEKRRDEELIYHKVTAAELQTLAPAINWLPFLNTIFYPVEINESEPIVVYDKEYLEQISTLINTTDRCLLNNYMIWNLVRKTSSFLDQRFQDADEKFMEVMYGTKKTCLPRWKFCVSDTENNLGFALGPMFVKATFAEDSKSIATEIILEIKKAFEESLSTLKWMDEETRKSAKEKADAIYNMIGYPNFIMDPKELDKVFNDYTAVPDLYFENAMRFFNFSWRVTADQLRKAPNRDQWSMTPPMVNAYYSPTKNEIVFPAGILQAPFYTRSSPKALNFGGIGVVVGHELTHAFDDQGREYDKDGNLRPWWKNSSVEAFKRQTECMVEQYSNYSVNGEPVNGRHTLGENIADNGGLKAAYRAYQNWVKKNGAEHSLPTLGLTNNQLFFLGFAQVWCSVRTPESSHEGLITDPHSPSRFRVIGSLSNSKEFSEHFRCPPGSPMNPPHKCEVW
The data set is described as follows: Inhibition of human ECE1. An outline of the steps:
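Human ECE-1, run like the ACE assay (50 mM Tris-Cl pH 7.4, 300 mM NaCl, EDTA stop), with Big ET-1 as substrate. IC50 from dilution series.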

Data set [3] in a line: Distribution coefficient, log D in n-octanol and phosphate buffer at pH 7.4. In kind it is physicochemical.
Data set [4] in a line: Metabolic stability in human liver microsomes at 1 uM. The format is ADME, Microsome. Summed up: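 Human liver microsomes, 1 µM compound with 0.5 µM CYP. Reported as first-order compound disappearance half-life.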
Background: Microsomes from liver hold many membrane-bound enzymes, among them those of drug oxidation.

Data set [5] in a line: Permeability from apical to basolateral side of the Caco-2 cell membrane at pH 7.4. The format is ADME, cell-based. The note with it: human, Caco-2, pH 7.4. An outline of the steps:
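Caco-2 monolayers; apparent permeability (Papp) measured with pH 7.4 in both apical and basolateral chambers.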

The nature of data set [6]: Inhibition of dog kidney cortex NEP at pH 7.4. Also on record: species or system Canis lupus familiaris.
A further data set is filed under the species Homo sapiens. The data set can be described thus: Protein binding in human plasma at 1 ug/ml by equilibrium dialysis. Particulars: read-out: PPB (converted). Background: In equilibrium dialysis free small molecules cross a membrane that holds back macromolecules.
The nature of data set [7]: Clearance in rat at 1 mg/kg, iv and 1 mg/kg, po. The format is ADME, organism-based. Particulars: in vivo. An outline of the steps:
(§1)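 Male CD rats, jugular vein cannulated under general anaesthesia; dosed 1 mg/kg iv (tail vein) and po (gavage). Serial 0.2 ml blood samples taken from the cannula into heparin, centrifuged to plasma, stabilised with 0.01 parts 85% phosphoric acid, frozen. Plasma levels measured by LC–MS–MS after C18 solid-phase extraction, with internal standard.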

A short description of data set [8]: Volume of distribution in rat at 1 mg/kg, iv and 1 mg/kg, po. Particulars: in vivo, read-out: Vdss. In kind it is ADME, organism-based. An outline of the steps: as §1
Data set [9] is described as follows: Half life in rat at 1 mg/kg, iv and 1 mg/kg, po. The note with it: in vivo. The format is ADME, organism-based. Summed up:
as §1

Data set [10] is described as follows: Fraction unbound ligand in rat at 1 mg/kg, iv and 1 mg/kg, po. In kind it is ADME, organism-based. Particulars: in vivo. An outline of the steps: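 Fraction unbound in rat plasma measured at 1 µg/ml by equilibrium dialysis against isotonic Krebs–Ringer bicarbonate buffer, pH 7.4.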
A short description of data set [11]: Oral bioavailability in rat at 1 mg/kg, iv and 1 mg/kg, po. The format is ADME, organism-based. The note with it: in vivo. Summed up:
as §1

By IC50 is commonly meant the midpoint of a concentration-inhibition curve. Lower therefore signals greater potency in that assay. `COCCC(CC1(C(=O)NCCCc2ccccc2)CCCC1)C(=O)O` (stereo not drawn) yielded an IC50 in data set [1] of 0.035 µM. In the data set listed under Sus scrofa, this molecule displayed an Activity greater than 3 µM.
`CCCC(CC1(C(=O)Nc2nnc(CC)s2)CCCC1)C(=O)O` (stereo not drawn) yielded an IC50 in data set [1] of 0.06 µM. This molecule also had an Activity in the data set filed under Sus scrofa greater than 3 µM.
One may read the logD as lipophilicity at a set pH, counting ionised and neutral species. Low values mean a more hydrophilic compound, high ones a more lipophilic compound. What is called half-life is the time in which the quantity being followed falls by half. Usually Papp A→B stands for how fast a substance crosses the layer from the apical side. With `COCC[C@H](CC1(C(=O)N[C@@H]2C[C@H]2c2ccc(OC)cc2)CCCC1)C(=O)O`, the figures for the IC50 in data set [1] and in [6] were 0.008 µM and 0.0057 µM, respectively. For the same molecule, the Activity (in the data set filed under Sus scrofa; in [2]) was greater than 3 µM throughout. This molecule returned a logD in data set [3] of 0.3. This molecule registered a half-life at 1 µM in [4] greater than 2 h. This molecule registered a Papp A→B in [5] of 7 ×10⁻⁶ cm/s. Further, the fraction unbound at 1 ug/ml in the data set listed under Homo sapiens was 0.032.
On to `COCC(CC1(C(=O)N[C@H]2C[C@@H]2c2ccccc2)CCCC1)C(=O)O` (relative stereo), for which the midpoint of inhibition in [1], the IC50, lay at 0.065 µM. In the data set listed under Sus scrofa, this molecule yielded an Activity greater than 3 µM.
Consider `COCCC(CC1(C(=O)N[C@@H]2C[C@H]2c2ccc(F)cc2)CCCC1)C(=O)O` (relative stereo), for which, in [1], the IC50 came out at 0.04 µM. The molecule also gave an Activity in the data set filed under Sus scrofa greater than 3 µM.
As for `COCCC(CC1(C(=O)NCCCc2ccc(Cl)cc2)CCCC1)C(=O)O` (stereo not drawn), the IC50 in data set [1] stood at 0.002 µM. The same molecule came in with an Activity in the data set listed under Sus scrofa greater than 3 µM.
In turn, `COCCC(CC1(C(=O)NCCc2ccc(OC)cc2)CCCC1)C(=O)O` (stereo not drawn) had an IC50 in [1] of 0.369 µM. For the same molecule, the Activity in the data set listed under Sus scrofa is greater than 3 µM.
In turn, `COCCC(CC1(C(=O)NCCOc2ccc(OC)cc2)CCCC1)C(=O)O` (stereo not drawn) yielded an IC50 in data set [1] of 0.035 µM. The Activity in the data set filed under Sus scrofa was greater than 3 µM.
Take `COCCC(CC1(C(=O)NCCCc2ccc(F)cc2)CCCC1)C(=O)O` (stereo not drawn): the IC50 in data set [1] was found to be 0.015 µM. Moreover, the Activity in the data set listed under Sus scrofa was greater than 3 µM.
`COCC(CC1(C(=O)N[C@H]2C[C@@H]2c2ccc(Cl)cc2)CCCC1)C(=O)O` (relative stereo) returned an IC50 in data set [1] of 0.02 µM. In the data set filed under Sus scrofa, the Activity is greater than 3 µM.
As for `CCCCCCCNC(=O)C1(CC(CCOC)C(=O)O)CCCC1` (stereo not drawn), the IC50 in data set [1] came to 0.008 µM. Besides, the Activity in the data set filed under Sus scrofa was greater than 3 µM.
Taken in the same sequence, the figures for `COCCC(CC1(C(=O)Nc2nnc(Cc3ccccc3)s2)CCCC1)C(=O)O` (stereo not drawn) were 0.005 µM and greater than 3 µM.
In data set [1], `COCCC(CC1(C(=O)N[C@@H]2C[C@H]2c2ccc(OC)cc2)CCCC1)C(=O)O` (relative stereo) displayed an IC50 of 0.008 µM. Further, in the data set filed under Sus scrofa, the Activity was greater than 3 µM.
As to `CCCCC[C@@H]1C[C@H]1NC(=O)C1(CC(CCOC)C(=O)O)CCCC1` (relative stereo), the IC50 in data set [1] was found to be 0.01 µM. For the same molecule, in the data set filed under Sus scrofa, the Activity is greater than 3 µM.
Consider `COCCC(CC1(C(=O)NC(C)Cc2ccccc2)CCCC1)C(=O)O` (stereo not drawn), for which 0.426 µM corresponded to half-maximal inhibition in data set [1] (IC50). In the data set listed under Sus scrofa, this molecule showed an Activity greater than 3 µM.
Molecule `CCC[C@H](CC1(C(=O)Nc2nnc(CC)s2)CCCC1)C(=O)O` registered an IC50 in [1] of 0.0237 µM. Also, the Activity (in the data set filed under Sus scrofa; in data set [2]) was greater than 3 µM in each case. For the same molecule, the log distribution coefficient (logD) in data set [3] was found to be 0.5. In data set [4], the half-life at 1 µM was greater than 2 h. Besides, the Papp A→B in [5] came to 9 ×10⁻⁶ cm/s. This molecule yielded a clearance in [7] of 3 mL/min/kg. In [8], the Vd came out at 0.44 L/kg. This molecule also had a half-life in data set [9] of 1.7 h. This molecule showed a Fu in data set [10] of 0.106.
As for `COCCC(CC1(C(=O)N[C@H]2C[C@@H]2c2ccc(Cl)cc2)CCCC1)C(=O)O` (relative stereo), the IC50 in [1] came to 0.021 µM. The molecule further yielded an Activity in the data set listed under Sus scrofa greater than 3 µM.
Taken in the same sequence, the figures for `COCCC(CC1(C(=O)NCCCc2ccc(OC)cc2)CCCC1)C(=O)O` (stereo not drawn) were 0.002 µM and greater than 3 µM.
Taken in the same sequence, the figures for `COCCC(CC1(C(=O)N[C@H]2C[C@@H]2c2ccccc2)CCCC1)C(=O)O` (relative stereo) were 0.1 µM and greater than 3 µM.
On to `COCCC(CC1(C(=O)NC2(CO)Cc3ccccc3C2)CCCC1)C(=O)O` (stereo not drawn), for which the IC50 in data set [1] worked out at 0.011 µM. In the data set listed under Sus scrofa, this molecule showed an Activity greater than 3 µM.
For `COCC[C@H](CC1(C(=O)NCCCc2ccc(F)cc2)CCCC1)C(=O)O`, the IC50 in [1] stood at 0.002 µM; in data set [6], 0.0088 µM. In addition, the Activity (in the data set filed under Sus scrofa; in [2]) was greater than 3 µM throughout. In addition, in data set [3], the logD was 0.5. The molecule also registered a half-life at 1 µM in [4] greater than 2 h. For the same molecule, the Papp A→B in data set [5] worked out at 12 ×10⁻⁶ cm/s. The clearance in [7] worked out at 13 mL/min/kg. Besides, the Vd in data set [8] came out at 2.7 L/kg. In data set [9], this molecule showed a half-life of 2.4 h. The fraction unbound in [10] was found to be 0.138. Also, the bioavailability in [11] came out at 138%. For the same molecule, in the data set filed under Homo sapiens, the fraction unbound at 1 ug/ml is 0.124.
Regarding `COCCC(CC1(C(=O)NCCc2ccccc2)CCCC1)C(=O)O` (stereo not drawn), in data set [1], half-maximal inhibition (IC50) required 0.5 µM. This molecule also registered an Activity in the data set filed under Sus scrofa greater than 3 µM.
`CCCCc1ccnc(NC(=O)C2(CC(CCOC)C(=O)O)CCCC2)c1` (stereo not drawn) registered an IC50 in data set [1] of 0.017 µM. The Activity in the data set filed under Sus scrofa was greater than 3 µM.
Take `CCCC(CC1(C(=O)N[C@H]2C[C@@H]2c2ccccc2)CCCC1)C(=O)O` (relative stereo): it took 0.16 µM to reach half-maximal inhibition in data set [1] (IC50). The Activity in the data set listed under Sus scrofa is greater than 3 µM.
